Assay results as given in ChEMBL document CHEMBL4665734, “Optimization of globomycin analogs as novel gram-negative antibiotics” (Bioorg Med Chem Lett, 2020).
Values after ≈ are worked out from the molar mass of the structure shown. Starred links: 1 amine or outer side, 2 acyl side, 3 side chain; linkers in the order of their positions; H or OH if unused. Non-standard residues stand in square brackets, D forms with d. Residues, ends and D or L forms follow the SMILES beside them. *: point of attachment. X6 = C[C@H](CO[C@H](CC1C[C@H]2CC[C@@H](C1)C2)[C@@H](C)C(=O)[*:2])N[*:1]; dAlaψ(CH2NBu)Nle = CCCC[C@@H](C(=O)[*:2])N(CCCC)C[C@@H](C)N[*:1]; X1 = CCCCCC[C@@H](OC[C@@H](C)N[*:1])[C@@H](C)C(=O)[*:2]; Cyclobutyl(trans-3-NH2) = N[C@H]1C[C@H](*)C1; X4 = CCCCCCN(CCN[*:1])[C@@H](C)C(=O)[*:2]; Gly(cHept) = N[C@H](C(=O)O)C1CCCCCC1; aThr = C[C@H](O)[C@H](N)C(=O)O; NMeL = CN[C@@H](CC(C)C)C(=O)O; Chg = N[C@H](C(=O)O)C1CCCCC1; NMeNva = CCC[C@H](NC)C(=O)O; X14 = NCCN1CC[C@H](*)C1; Dap = NC[C@H](N)C(=O)O; Propyl(3-NH2) = NCCC*; X12 = NCC(CN)*; X5 = NCCCNCCC*

Legend:
[1] = Clearance in rat liver microsomes; format: ADME, Microsome
Summary of the method: (§1)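 Intrinsic clearance in rat or mouse liver microsomes, expressed in mL/min/kg.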

[2] = Clearance in iv dosed rat; format: ADME, organism-based; conditions: in vivo
[3] = Clearance in mouse liver microsomes; format: ADME, Microsome; summary of the method: as §1
[4] = Growth inhibition of Staphylococcus aureus USA300
Escherichia coli = experiment: Inhibition of LspA in Escherichia coli CFT073imp4213 harboring outer membrane-permeable mutant assessed as inhibition of bacterial growth
Summary of the method: (§2)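 Read-out is the minimum inhibitory concentration, reported in µM.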

[5] = Stability of the compound in mouse plasma assessed as parent compound remaining after 24 hrs; format: ADME, cell-free; conditions: read-out: Stabilty
Summary of the method: (§3)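 Test compound incubated for 24 hour in human, rat or mouse plasma. Stability is reported as the percentage of parent compound remaining.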

[6] = Protein binding in mouse plasma; format: ADME, cell-free; conditions: read-out: PPB (converted)
[7] = Lipophilicity, logD of the compound at pH 7.4; conditions: buffer, pH 7.4, logD
Escherichia coli CFT073 = experiment: Inhibition of LspA in wild type Escherichia coli CFT073 assessed as inhibition of bacterial growth; summary of the method: as §2
[8] = Half life in iv dosed rat; format: ADME, organism-based; conditions: in vivo
[9] = Protein binding in rat plasma; format: ADME, cell-free; conditions: read-out: PPB (converted)
[10] = Stability of the compound in rat plasma assessed as parent compound remaining after 24 hrs; format: ADME, cell-free; conditions: read-out: Stabilty; summary of the method: as §3
[11] = Stability of the compound in human plasma assessed as parent compound remaining after 24 hrs; format: ADME, cell-free; conditions: read-out: Stabilty; summary of the method: as §3
Klebsiella pneumoniae = experiment: Inhibition of LspA in Klebsiella pneumoniae assessed as inhibition of bacterial growth
Acinetobacter baumannii = experiment: Inhibition of LspA in Acinetobacter baumannii assessed as inhibition of bacterial growth
Pseudomonas aeruginosa = experiment: Inhibition of LspA in Pseudomonas aeruginosa assessed as inhibition of bacterial growth
[12] = Clearance in iv dosed mouse; format: ADME, organism-based; conditions: in vivo
[13] = Half life in iv dosed mouse; format: ADME, organism-based; conditions: in vivo
Enterobacter cloacae = experiment: Inhibition of LspA in Enterobacter cloacae assessed as inhibition of bacterial growth
Jurkat = experiment: Cytotoxicity against human Jurkat cells; format: cell-based
Summary of the method: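 Jurkat cell growth assay. Result reported as antiproliferative EC50.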

| SMILES | MIC [4] [µM] | MIC (Escherichia coli) [µM] | remaining at 24 h [5] [%] | logD [7] | MIC (Escherichia coli CFT073) [µM] | remaining at 24 h [11] [%] | other results |
| --- | --- | --- | --- | --- | --- | --- | --- |
| CCCC[C@H]1C(=O)N(C)[C@@H](CC(C)C)C(=O)N[C@@H](C2CCCCC2)C(=O)N[C@@H](CN)C(=O)N[C@@H]([C@H](C)O)C(=O)N[C@H](C)CN1CCCC (cyclo([Chg][Dap][aThr][dAlaψ(CH2NBu)Nle][NMeL])) | 71 (≈ 48.3 µg/mL) | 0.017 (≈ 0.0116 µg/mL) | 89 | 3.4 | 1.6 (≈ 1.09 µg/mL) | 97 | CLhep predicted [1]: 27 mL/min/kg; clearance [2]: 53 mL/min/kg; CLhep predicted [3]: 77 mL/min/kg; fraction unbound [6]: 0.004; half-life [8]: 2.6 h; fraction unbound [9]: 0.005; remaining at 24 h [10]: 102% |
| CCCCCCN1CCNC(=O)[C@H]([C@H](C)O)NC(=O)[C@H](CN)NC(=O)[C@H](C2CCCCC2)NC(=O)[C@H](CC(C)C)N(C)C(=O)[C@@H]1C (cyclo([Chg][Dap][aThr][X4][NMeL])) | > 100 | 0.5 (≈ 0.326 µg/mL) | 112 |  | 25 (≈ 16.3 µg/mL) | 95 |  |
| CCCCCC[C@H]1OC[C@@H](C)NC(=O)[C@H](COC(CN)CN)NC(=O)[C@H](CN)NC(=O)[C@H](C2CCCCCC2)NC(=O)[C@H](CCC)N(C)C(=O)[C@@H]1C (cyclo([Dap]S(X12)[X1][NMeNva][Gly(cHept)])) | 50 (≈ 37 µg/mL) | 0.55 (≈ 0.406 µg/mL) |  | 1.1 | 3.1 (≈ 2.29 µg/mL) |  |  |
| CCC[C@H]1C(=O)N[C@@H](C2CCCCCC2)C(=O)N[C@@H](CN)C(=O)N[C@@H]([C@H](C)O)C(=O)NCC(=O)O[C@H](C[C@@H]2CC[C@@H]3CC[C@H]2C3)[C@@H](C)C(=O)N1C | 25 (≈ 18 µg/mL) | 0.009 (≈ 0.00647 µg/mL) |  | 3.1 | 0.4 (≈ 0.288 µg/mL) |  |  |
| CCCCCCCCCC[C@H]1OC(=O)CNC(=O)[C@H]([C@H](C)O)NC(=O)[C@H](CN)NC(=O)[C@H]([C@H](C)CC)NC(=O)[C@H](CC(C)C)N(C)C(=O)[C@@H]1C | 15 (≈ 10.7 µg/mL) | 0.011 (≈ 0.00782 µg/mL) |  | 4.6 | 2.1 (≈ 1.49 µg/mL) |  |  |
| CCCCCC[C@H]1OC[C@@H](C)NC(=O)[C@H](CO[C@H]2CCN(CCN)C2)NC(=O)[C@H](CN)NC(=O)[C@H](C2CCCCCC2)NC(=O)[C@H](CCC)N(C)C(=O)[C@@H]1C (cyclo([Dap]S(X14)[X1][NMeNva][Gly(cHept)])) | 100 (≈ 77.9 µg/mL) | 0.2 (≈ 0.156 µg/mL) |  | 1.6 | 6.3 (≈ 4.91 µg/mL) |  |  |
| CC[C@@H](C)[C@@H]1NC(=O)[C@H](CC(C)C)N(C)C(=O)[C@H](C)[C@@H](CCCCCC(F)(F)F)OC(=O)CNC(=O)[C@H]([C@H](C)O)NC(=O)[C@H](CN)NC1=O | > 100 | 0.39 (≈ 0.276 µg/mL) |  | 2 | 25 (≈ 17.7 µg/mL) |  |  |
| CCCCCC[C@H]1OC[C@@H](C)NC(=O)[C@H](COCCCN)NC(=O)[C@H](CN)NC(=O)[C@H](C2CCCCC2)NC(=O)[C@H](CC(C)C)N(C)C(=O)[C@@H]1C (cyclo([Chg][Dap]S(Propyl(3-NH2))[X1][NMeL])) | 100 (≈ 72.4 µg/mL) | 0.28 (≈ 0.203 µg/mL) |  | 1.5 | 11 (≈ 7.96 µg/mL) |  |  |
| CCCC[C@H]1C(=O)N(C)[C@@H](CCC)C(=O)N[C@@H](C2CCCCC2)C(=O)N[C@@H](CN)C(=O)N[C@@H](CO[C@H]2C[C@H](N)C2)C(=O)N[C@H](C)CN1CCCC (cyclo([Chg][Dap]S(Cyclobutyl(trans-3-NH2))[dAlaψ(CH2NBu)Nle][NMeNva])) | 50 (≈ 36.1 µg/mL) |  | 55 | 1.5 | 6.3 (≈ 4.54 µg/mL) | 105 | CLhep predicted [1]: < 6.1 mL/min/kg; clearance [2]: 24 mL/min/kg; CLhep predicted [3]: 32 mL/min/kg; MIC (Klebsiella pneumoniae): 25 µM (≈ 18 µg/mL); fraction unbound [6]: 0.026; half-life [8]: 6.8 h; MIC (Acinetobacter baumannii): 25 µM (≈ 18 µg/mL); fraction unbound [9]: 0.047; remaining at 24 h [10]: 58%; MIC (Pseudomonas aeruginosa): 100 µM (≈ 72.1 µg/mL) |
| CCCCCC[C@H]1OC[C@H](C)NC(=O)[C@H]([C@H](C)O)NC(=O)[C@H](CN)NC(=O)[C@H](C2CCCCC2)NC(=O)[C@H](CC(C)C)N(C)C(=O)[C@@H]1C | 71 (≈ 48.3 µg/mL) | 1 (≈ 0.681 µg/mL) | 93 |  | 84 (≈ 57.2 µg/mL) | 88 |  |
| CCC[C@H]1C(=O)N[C@@H](C2CCCCCC2)C(=O)N[C@@H](CN)C(=O)N[C@@H]([C@H](C)O)C(=O)NCC(=O)O[C@H](CC2CC3(CCC3)C2)[C@@H](C)C(=O)N1C | 50 (≈ 35.2 µg/mL) | 0.009 (≈ 0.00634 µg/mL) |  | 2.9 | 0.78 (≈ 0.55 µg/mL) |  |  |
| CCC[C@H]1C(=O)N[C@@H](C2CCCCCC2)C(=O)N[C@@H](CN)C(=O)N[C@@H](COCCCNCCCN)C(=O)N[C@H](C)CO[C@H](CC2C[C@H]3CC[C@@H](C2)C3)[C@@H](C)C(=O)N1C (stereo partly drawn) (cyclo([Dap]S(X5)[X6][NMeNva][Gly(cHept)])) | 12 (≈ 9.83 µg/mL) |  |  | 0.2 | 0.78 (≈ 0.639 µg/mL) |  | clearance [12]: 68 mL/min/kg; MIC (Klebsiella pneumoniae): 1.6 µM (≈ 1.31 µg/mL); fraction unbound [6]: 0.004; half-life [13]: 2.5 h; MIC (Enterobacter cloacae): 1.6 µM (≈ 1.31 µg/mL); MIC (Acinetobacter baumannii): 25 µM (≈ 20.5 µg/mL); fraction unbound [9]: 0.026; EC50 (Jurkat): > 100 µM; MIC (Pseudomonas aeruginosa): 12 µM (≈ 9.83 µg/mL) |
